The values below come from ChEMBL document CHEMBL4229515, “A novel synthesis of 2-arylbenzimidazoles in molecular sieves-MeOH system and their antitubercular activity” (Bioorg Med Chem, 2018).

The test system of data set [1] is Mycobacterium tuberculosis. Kind of data set: Antimycobacterial activity against Mycobacterium tuberculosis H37Rv by BACTEC 460 radiometric method. Format: functional. In a few lines:
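Radiometric BACTEC assay against the H37Rv strain, run per a previously reported method. Positive controls were rifampicin, streptomycin and isoniazid. The MIC was read in µM.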

Data set [2] relates to Mus musculus. In words: Acute toxicity in Swiss albino mouse assessed as effect on body weight at 300 mg/kg, po after 7 days (reference value: 28.25 +/- 0.54 g). Format: organism-based. The note with it: in vivo, 168 h.
Data set [3] concerns Mus musculus. In words: Acute toxicity in Swiss albino mouse assessed as effect on tissue protein levels at 300 mg/kg, po after 7 days (reference value: 0.06 +/- 0.004 mg/mL). Format: organism-based. The note with it: in vivo, 168 h.
The test system of data set [4] is Mus musculus. Kind of data set: Acute toxicity in Swiss albino mouse assessed as effect on haemoglobin levels at 1000 mg/kg, po after 7 days (reference value: 12.29 +/- 0.53 g/dL). As to conditions: in vivo, 168 h. Format: organism-based.

The structures appear in SMILES notation. ≈ marks a conversion by molar mass, not a printed value.

In data set [1], `COc1ccc2c(c1)nc(-c1ccccc1OC)n2Cc1ccccc1OC` registered a minimal inhibitory concentration (MIC) of 16 µM (≈ 5.99 µg/mL). Also, the Activity in the data set on Mus musculus [2] was 25.47 g; in the data set with Mus musculus [3] it was 0.05 mg/mL; in the data set with Mus musculus [4], 9.68 g/dL.
